{
  "source": "ChEMBL document CHEMBL1833917",
  "about": "“Antimalarial activity of physalins B, D, F, and G” (J Nat Prod, 2011)",
  "key": {"[1]": {"assay": "Selectivity index, ratio of LC50 for mouse splenocytes to IC50 for chloroquine-resistant and mefloquine-sensitive Plasmodium falciparum W2", "summary_of_the_method": "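SI = splenocyte LC50 (3H-thymidine assay) divided by W2 P. falciparum IC50 (3H-hypoxanthine assay), each from three independent experiments.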"}, "[2]": {"assay": "Cytotoxicity against BALB/c mouse splenocytes assessed as [3H]thymidine incorporation after 24 hrs by beta counting", "format": "cell-based, Splenocyte", "details": "read-out: LC50", "summary_of_the_method": "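BALB/c splenocytes, 6 × 10^5 cells/well, in DMEM + 10% FCS + 50 μg/mL gentamycin. Compounds were tested at five concentrations in triplicate. 3H-thymidine (1 μCi/well) was added, followed by 24 h at 37 °C, 5% CO2, then β-counting. Cytotoxicity was taken relative to untreated cultures and LC50 derived. Means ± SD of three experiments.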"}, "Plasmodium falciparum": {"tested_on": "Plasmodium falciparum", "assay": "Antimalarial activity against chloroquine-resistant and mefloquine-sensitive Plasmodium falciparum W2 infected in human O-positive erythrocytes assessed as inhibition of parasite growth by [3H]hypoxanthine incorporation assay", "format": "functional, organism-based", "summary_of_the_method": "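Compounds were tested at several concentrations, diluted in 4% DMSO/RPMI without hypoxanthine, with mefloquine as control. Growth was measured by 3H-hypoxanthine uptake versus untreated wells. Triplicate, means ± SD of three independent experiments.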"}, "Plasmodium berghei [3]": {"tested_on": "Plasmodium berghei", "assay": "Antimalarial activity against Plasmodium berghei NK65 infected in mouse assessed as reduction of host mortality at 50 to 100 mg/kg, ip qd for 4 days measured on day 7", "format": "functional, organism-based", "summary_of_the_method": "(§1)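 Male Swiss mice (5-week-old, SPF), groups of five, infected with P. berghei NK65 (line kept by weekly ip blood passage of 10^6 infected RBC). Dosing ip, 200 μL, daily for four consecutive days from the first day of infection, in saline + 10% DMSO. Comparators were chloroquine 50 mg/kg and 10% DMSO/saline mock. Survival was monitored to day 24.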"}, "Plasmodium berghei [4]": {"tested_on": "Plasmodium berghei", "assay": "Antimalarial activity against Plasmodium berghei NK65 infected in mouse assessed as reduction of parasitemia level at 50 to 100 mg/kg, ip qd for 4 days by optical microscopy analysis", "format": "functional, organism-based", "summary_of_the_method": "as §1"}, "Plasmodium berghei [5]": {"tested_on": "Plasmodium berghei", "assay": "Antimalarial activity against Plasmodium berghei NK65 infected in mouse assessed as reduction of host mortality at 100 mg/kg, ip qd for 4 days measured on day 24 postinfection", "format": "functional", "set-up": "scale not given: the % may be the effect or the level left", "details": "route intraperitoneal", "summary_of_the_method": "as §1"}, "Plasmodium berghei [6]": {"tested_on": "Plasmodium berghei", "assay": "Antimalarial activity against Plasmodium berghei NK65 infected in mouse assessed as reduction of parasitemia level at 50 to 100 mg/kg, ip qd for 4 days measured on day 8 postinfection by optical microscopy analysis", "format": "functional", "set-up": "scale not given: the % may be the effect or the level left", "details": "dose mg/kg 50-100; route intraperitoneal", "summary_of_the_method": "as §1"}, "Plasmodium berghei [7]": {"tested_on": "Plasmodium berghei", "assay": "Antimalarial activity against Plasmodium berghei NK65 infected in mouse assessed as reduction of parasitemia level at 50 mg/kg, ip qd for 4 days by optical microscopy analysis", "format": "functional, organism-based", "set-up": "dose 50 mg/kg", "summary_of_the_method": "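Male SPF Swiss mice, 5 weeks old, infected with P. berghei NK65 (line kept by weekly ip blood passage of 10^6 infected RBC). Groups of five were dosed ip daily for 4 days from the first day of infection, in 200 μL saline plus 10% DMSO. Chloroquine 50 mg/kg and vehicle served as controls. Parasitemia was counted by microscopy on methanol-fixed, fast-panoptic-stained blood smears on days 4–8. Reduction was calculated versus vehicle. Two replicate experiments were run.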"}},
  "note": "Calls of active or inactive are those of the source. No cut-off for these calls is given here.",
  "data": [
    {"smiles": "C[C@@]12C[C@H]3OC(=O)[C@@H]1CO[C@]14O[C@]5([C@H]2C1=O)[C@@](O)(CC[C@H]1[C@H]4C[C@H]2O[C@]24CC=CC(=O)[C@]14C)C(=O)O[C@@]35C", "note": "[PHYSALIN F]", "values": [
      {"measurement": "Ratio LC50/IC50", "setting": "[1]", "result": 5.94},
      {"measurement": "CC50 at 24 h", "setting": "[2]", "result": 13.3, "unit": "µM"},
      {"measurement": "IC50", "setting": "Plasmodium falciparum", "result": 2.2, "unit": "µM"},
      {"measurement": "Activity", "setting": "Plasmodium berghei [3]", "result": "Active"},
      {"measurement": "Activity", "setting": "Plasmodium berghei [4]", "result": "inactive"}
    ]},
    {"smiles": "OC(c1cc(C(F)(F)F)nc2c(C(F)(F)F)cccc12)C1CCCCN1", "note": "(centres undefined) [MEFLOQUINE]", "values": [
      {"measurement": "Ratio LC50/IC50", "setting": "[1]", "result": 238},
      {"measurement": "CC50 at 24 h", "setting": "[2]", "result": 9.5, "unit": "µM"}
    ]},
    {"smiles": "C[C@@]12C[C@H]3OC(=O)[C@@H]1CO[C@@]14O[C@]5([C@H]2C1=O)[C@@](O)(CC[C@H]1[C@H]4C[C@@H](O)[C@@]2(O)CC=CC(=O)[C@]12C)C(=O)O[C@@]35C", "note": "[PHYSALIN D]", "values": [
      {"measurement": "Ratio LC50/IC50", "setting": "[1]", "result": 10.4},
      {"measurement": "CC50 at 24 h", "setting": "[2]", "result": 570, "unit": "µM"},
      {"measurement": "Activity", "setting": "Plasmodium berghei [5]", "result": 25, "unit": "%"},
      {"measurement": "IC50", "setting": "Plasmodium falciparum", "result": 55, "unit": "µM"},
      {"measurement": "Activity", "setting": "Plasmodium berghei [6]", "result": 65, "unit": "%"}
    ]},
    {"smiles": "C[C@]12C(=O)C=CC=C1[C@@H](O)C[C@@H]1[C@@H]2CC[C@@]2(O)C(=O)O[C@@]3(C)[C@H]4C[C@]5(C)[C@@H](CO[C@@]16O[C@]23[C@H]5C6=O)C(=O)O4", "note": "[PHYSALIN G]", "values": [
      {"measurement": "Ratio LC50/IC50", "setting": "[1]", "result": 5.6},
      {"measurement": "CC50 at 24 h", "setting": "[2]", "result": 37.5, "unit": "µM"},
      {"measurement": "IC50", "setting": "Plasmodium falciparum", "result": 6.7, "unit": "µM"}
    ]},
    {"smiles": "CCN(CC)CCCC(C)Nc1ccnc2cc(Cl)ccc12", "note": "(centres undefined)", "values": [
      {"measurement": "Activity", "setting": "Plasmodium berghei [7]", "result": "Active"}
    ]},
    {"smiles": "C[C@]12C(=O)C=CCC1=CC[C@@H]1[C@@H]2CC[C@]2(O)C(=O)O[C@@]3(C)[C@H]4C[C@]5(C)[C@@H](CO[C@@]16O[C@@]32[C@H]5C6=O)C(=O)O4", "note": "[PHYSALIN B]", "values": [
      {"measurement": "Ratio LC50/IC50", "setting": "[1]", "result": 12.3},
      {"measurement": "CC50 at 24 h", "setting": "[2]", "result": 33.9, "unit": "µM"},
      {"measurement": "IC50", "setting": "Plasmodium falciparum", "result": 2.8, "unit": "µM"}
    ]}
  ]
}
